According to ChEMBL document CHEMBL1140759, “Synthesis, anti-Toxoplasma gondii and antimicrobial activities of benzaldehyde 4-phenyl-3-thiosemicarbazones and 2-[(phenylmethylene)hydrazono]-4-oxo-3-phenyl-5-thiazolidineacetic acids” (Bioorg Med Chem, 2008):
In brackets after ≈: the same amount, converted by molar mass.

Legend:
Toxoplasma gondii [1] = test: Antiparasitic activity against Toxoplasma gondii infected african green monkey Vero cells at 2 mM assessed as infected cells; assay type: functional
How it was run: (§1)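 Vero cells were infected with RH-strain tachyzoites (5:1 parasite:cell) for 1 h, washed with PBS, and grown 24 h at 37 °C in medium 199 with 5% FCS. Compound was then added for 24 h. Cells were fixed with Bouin's, stained with Giemsa, and at least 400 cells were counted by light microscopy for the percentage infected. Hydroxyurea and sulfadiazine served as references.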

Toxoplasma gondii [2] = test: Antiparasitic activity against Toxoplasma gondii infected african green monkey Vero cells at 0.1 mM assessed as infected cells; assay type: functional; how it was run: as §1
Toxoplasma gondii [3] = test: Antiparasitic activity against Toxoplasma gondii infected african green monkey Vero cells at 5 mM assessed as infected cells; assay type: functional; how it was run: as §1
Toxoplasma gondii [4] = test: Antiparasitic activity against Toxoplasma gondii infected african green monkey Vero cells at 8 mM assessed as infected cells; assay type: functional; how it was run: as §1
Toxoplasma gondii [5] = test: Antiparasitic activity against Toxoplasma gondii infected african green monkey Vero cells at 20 mM assessed as infected cells; assay type: functional; how it was run: as §1
Vero = test: Inhibition of uninfected african green monkey Vero cells; assay type: cell-based; conditions: Chlorocebus sabaeus
Toxoplasma gondii [6] = test: Inhibition of Toxoplasma gondii infected in african green monkey Vero cells; assay type: functional, organism-based
How it was run: (§2)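 Infected Vero cultures were exposed to compound at 0.01–30 mM for 24 h, in triplicate per assay. IC50 for infected cells and intracellular parasites was derived by non-linear regression, using trypan blue exclusion.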

Toxoplasma gondii [7] = test: Inhibition of intracellular parasite Toxoplasma gondii; assay type: functional, organism-based; how it was run: as §2
Staphylococcus aureus [8] = test: Antimicrobial activity against Staphylococcus aureus at 300 ug/disc; assay type: functional; conditions: read-out: IZ
How it was run: (§3)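 Disc diffusion on agar plates inoculated with a standardized microbial suspension, with paper discs carrying known compound amounts. DMSO-only discs served as negative controls, and chloramphenicol, rifampicin (bacteria) or nistatin (fungi) as references. The read-out is the mean inhibition zone diameter in mm. Each run was done three times and repeated if results differed.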

Bacillus subtilis [9] = test: Antimicrobial activity against Bacillus subtilis at 300 ug/disc; assay type: functional; conditions: read-out: IZ; how it was run: as §3
Micrococcus luteus [10] = test: Antimicrobial activity against Micrococcus luteus at 300 ug/disc; assay type: functional; conditions: read-out: IZ; how it was run: as §3
Escherichia coli [11] = test: Antimicrobial activity against Escherichia coli at 300 ug/disc; assay type: functional; conditions: read-out: IZ; how it was run: as §3
Klebsiella pneumoniae [12] = test: Antimicrobial activity against Klebsiella pneumoniae at 300 ug/disc; assay type: functional; conditions: read-out: IZ; how it was run: as §3
Enterococcus faecalis [13] = test: Antimicrobial activity against Streptococcus faecalis at 300 ug/disc; assay type: functional; conditions: read-out: IZ; how it was run: as §3
Mycolicibacterium phlei [14] = test: Antimicrobial activity against Mycobacterium phlei at 300 ug/disc; assay type: functional; conditions: read-out: IZ; how it was run: as §3
[15] = test system: Mycolicibacterium smegmatis; test: Antimicrobial activity against Mycobacterium smegmatis at 300 ug/disc; assay type: functional; conditions: read-out: IZ; how it was run: as §3
[16] = test system: Mycobacterium tuberculosis; test: Antimicrobial activity against Mycobacterium tuberculosis at 300 ug/disc; assay type: functional; conditions: read-out: IZ
How it was run: (§4)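 Agar disc diffusion: paper discs loaded with compound placed on agar plates seeded with a standardised microbial suspension. DMSO-only discs served as negative control. Chloramphenicol and rifampicin (bacteria) or nistatin (fungi) gave reference zones. Read-out was mean zone of inhibition diameter (mm). Each experiment was run three times and repeated if results differed.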

Saccharomyces cerevisiae [17] = test: Antimicrobial activity against Saccharomyces cerevisiae at 300 ug/disc; assay type: functional; conditions: read-out: IZ; how it was run: as §3
Candida [18] = test: Antimicrobial activity against Candida sp. IMUR1224 at 300 ug/disc; assay type: functional; conditions: read-out: IZ; how it was run: as §3
Candida albicans = test: Antimicrobial activity against Candida albicans at 300 ug/disc; assay type: functional; conditions: read-out: IZ; how it was run: as §3
Candida [19] = test: Antimicrobial activity against Candida sp. IMUR4249 at 300 ug/disc; assay type: functional; conditions: read-out: IZ; how it was run: as §3
[20] = test system: Mycobacterium tuberculosis; test: Antimicrobial activity against Mycobacterium tuberculosis; assay type: functional
Candida [21] = test: Antimicrobial activity against Candida sp. IMUR4249; assay type: functional
How it was run: (§5)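 Tube dilution MIC, run on compounds with a disc-diffusion zone of at least 18 mm. The DMSO stock (1 mg/mL) was serially diluted to 10–220 µg/mL final in medium, and strains were inoculated at 10^8/mL. Media were tryptic soy or nutrient agar for bacteria and Sabouraud liquid for fungi, incubated 24–48 h at 37 °C (bacteria) or 30 °C (fungi). MIC is the lowest concentration giving clear tubes.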

Candida [22] = test: Antimicrobial activity against Candida sp. IMUR720 at 300 ug/disc; assay type: functional; conditions: read-out: IZ; how it was run: as §3
Saccharomyces cerevisiae [23] = test: Antimicrobial activity against Saccharomyces cerevisiae at 100 ug/disc; assay type: functional, organism-based; how it was run: as §4
Candida [24] = test: Antimicrobial activity against Candida sp. IMUR1224 at 100 ug/disc; assay type: functional, organism-based; how it was run: as §4
Candida [25] = test: Antimicrobial activity against Candida sp. IMUR4249 at 100 ug/disc; assay type: functional, organism-based; how it was run: as §4
Candida [26] = test: Antimicrobial activity against Candida sp. IMUR720 at 100 ug/disc; assay type: functional, organism-based; how it was run: as §4
Staphylococcus aureus [27] = test: Antimicrobial activity against Staphylococcus aureus at 100 ug/disc; assay type: functional; conditions: read-out: IZ; how it was run: as §4
Bacillus subtilis [28] = test: Antimicrobial activity against Bacillus subtilis at 100 ug/disc; assay type: functional; conditions: read-out: IZ; how it was run: as §3
Micrococcus luteus [29] = test: Antimicrobial activity against Micrococcus luteus at 100 ug/disc; assay type: functional; conditions: read-out: IZ; how it was run: as §3
Escherichia coli [30] = test: Antimicrobial activity against Escherichia coli at 100 ug/disc; assay type: functional; conditions: read-out: IZ; how it was run: as §3
Enterococcus faecalis [31] = test: Antimicrobial activity against Streptococcus faecalis at 100 ug/disc; assay type: functional; conditions: read-out: IZ; how it was run: as §3
Mycolicibacterium phlei [32] = test: Antimicrobial activity against Mycobacterium phlei at 100 ug/disc; assay type: functional; conditions: read-out: IZ; how it was run: as §3
[33] = test system: Mycolicibacterium smegmatis; test: Antimicrobial activity against Mycobacterium smegmatis at 100 ug/disc; assay type: functional; conditions: read-out: IZ; how it was run: as §3
[34] = test system: Mycobacterium tuberculosis; test: Antimicrobial activity against Mycobacterium tuberculosis at 100 ug/disc; assay type: functional; conditions: read-out: IZ; how it was run: as §4
[35] = test system: Mycolicibacterium smegmatis; test: Antimicrobial activity against Mycobacterium smegmatis; assay type: functional; how it was run: as §5
Klebsiella pneumoniae [36] = test: Antimicrobial activity against Klebsiella pneumoniae at 100 ug/disc; assay type: functional; conditions: read-out: IZ; how it was run: as §3
Enterococcus faecalis [37] = test: Antimicrobial activity against Streptococcus faecalis; assay type: functional; how it was run: as §5
Staphylococcus aureus [38] = test: Antimicrobial activity against Staphylococcus aureus; assay type: functional; how it was run: as §5

Compound | Activity (Toxoplasma gondii [1]) | Activity (Toxoplasma gondii [2]) | Activity (Toxoplasma gondii [3]) | Activity (Toxoplasma gondii [4]) | Activity (Toxoplasma gondii [5]) | IC50 (Vero) | IC50 (Toxoplasma gondii [6]) | IC50 (Toxoplasma gondii [7]) | zone of inhibition at 300 µg/disc (Staphylococcus aureus [8]) | zone of inhibition at 300 µg/disc (Bacillus subtilis [9]) | zone of inhibition at 300 µg/disc (Micrococcus luteus [10]) | zone of inhibition at 300 µg/disc (Escherichia coli [11]) | zone of inhibition at 300 µg/disc (Klebsiella pneumoniae [12]) | zone of inhibition at 300 µg/disc (Enterococcus faecalis [13]) | zone of inhibition at 300 µg/disc (Mycolicibacterium phlei [14]) | zone of inhibition at 300 µg/disc [15] | zone of inhibition at 300 µg/disc [16] | zone of inhibition at 300 µg/disc (Saccharomyces cerevisiae [17]) | MBC [20] | MIC [20] | also measured
O=C(O)CC1S/C(=N\N=C\c2ccc(Cl)c(Cl)c2)N(c2ccccc2)C1=O (configuration not stated) | 0% | 101% | 0% | 0% | 0% | 4000 µM | 1500 µM | 1000 µM | 11 mm | 16 mm | 19 mm | < 7 mm | < 7 mm | 11 mm | 12 mm | 13 mm | 18 mm | < 7 mm | 90 mg/L (≈ 213 µM) | 100 mg/L (≈ 237 µM) | zone of inhibition at 300 µg/disc (Candida [18]): < 7 mm; zone of inhibition at 300 µg/disc (Candida albicans): 7 mm; zone of inhibition at 300 µg/disc (Candida [19]): 21 mm; MFC (Candida [21]): 100 mg/L (≈ 237 µM); MIC (Candida [21]): 120 mg/L (≈ 284 µM); zone of inhibition at 300 µg/disc (Candida [22]): < 7 mm
NYSTATIN |  |  |  |  |  |  |  |  |  |  |  |  |  |  |  |  |  |  |  |  | inhibition zone (IZ) (Saccharomyces cerevisiae [23]): 20 mm; inhibition zone (IZ) (Candida [24]): 30 mm; inhibition zone (IZ) (Candida [25]): 32 mm; MFC (Candida [21]): 70 mg/L; MIC (Candida [21]): 80 mg/L; inhibition zone (IZ) (Candida [26]): 20 mm
CO[C@H]1/C=C/O[C@@]2(C)Oc3c(C)c(O)c4c(O)c(c(/C=N/N5CCN(C)CC5)c(O)c4c3C2=O)NC(=O)/C(C)=C\C=C\[C@H](C)[C@H](O)[C@@H](C)[C@@H](O)[C@@H](C)[C@H](OC(C)=O)[C@@H]1C [RIFAMPIN] |  |  |  |  |  |  |  |  |  |  |  |  |  |  |  |  |  |  | 100 mg/L (≈ 122 µM) | 110 mg/L (≈ 134 µM) | zone of inhibition at 100 µg/disc (Staphylococcus aureus [27]): 31 mm; zone of inhibition at 100 µg/disc (Bacillus subtilis [28]): 20 mm; zone of inhibition at 100 µg/disc (Micrococcus luteus [29]): 49 mm; zone of inhibition at 100 µg/disc (Escherichia coli [30]): 14 mm; zone of inhibition at 100 µg/disc (Enterococcus faecalis [31]): 20 mm; zone of inhibition at 100 µg/disc (Mycolicibacterium phlei [32]): 25 mm; zone of inhibition at 100 µg/disc [33]: 30 mm; zone of inhibition at 100 µg/disc [34]: 28 mm; MBC [35]: 130 mg/L (≈ 158 µM); MIC [35]: 140 mg/L (≈ 170 µM)
O=C(N[C@H](CO)[C@H](O)c1ccc([N+](=O)[O-])cc1)C(Cl)Cl [CHLORAMPHENICOL] |  |  |  |  |  |  |  |  |  |  |  |  |  |  |  |  |  |  |  |  | zone of inhibition at 100 µg/disc (Staphylococcus aureus [27]): 25 mm; zone of inhibition at 100 µg/disc (Bacillus subtilis [28]): 27 mm; zone of inhibition at 100 µg/disc (Micrococcus luteus [29]): 50 mm; zone of inhibition at 100 µg/disc (Escherichia coli [30]): 27 mm; zone of inhibition at 100 µg/disc (Klebsiella pneumoniae [36]): 25 mm; MBC (Enterococcus faecalis [37]): 60 mg/L (≈ 186 µM); MIC (Enterococcus faecalis [37]): 70 mg/L (≈ 217 µM); MBC (Staphylococcus aureus [38]): 20 mg/L (≈ 61.9 µM); MIC (Staphylococcus aureus [38]): 25 mg/L (≈ 77.4 µM)
CC(C)(C)c1cc(/C=N/N=C2\SC(CC(=O)O)C(=O)N2c2ccccc2)cc(C(C)(C)C)c1O (configuration not stated) | 0% | 53.55% | 0% | 0% | 0% | 1000 µM | 1000 µM | 1000 µM | 26 mm | 19 mm | 22 mm | < 7 mm | < 7 mm | 18 mm | 16 mm | 26 mm | 23 mm | < 7 mm | 100 mg/L (≈ 208 µM) | 110 mg/L (≈ 228 µM) | zone of inhibition at 300 µg/disc (Candida [18]): < 7 mm; zone of inhibition at 300 µg/disc (Candida albicans): 9 mm; zone of inhibition at 300 µg/disc (Candida [19]): < 7 mm; MBC (Enterococcus faecalis [37]): 190 mg/L (≈ 395 µM); MIC (Enterococcus faecalis [37]): 200 mg/L (≈ 415 µM); MBC (Staphylococcus aureus [38]): 45 mg/L (≈ 93.4 µM); MIC (Staphylococcus aureus [38]): 50 mg/L (≈ 104 µM); MBC [35]: 140 mg/L (≈ 291 µM); MIC [35]: 150 mg/L (≈ 311 µM); zone of inhibition at 300 µg/disc (Candida [22]): < 7 mm
O=C(O)CC1S/C(=N\N=C\c2ccc(Cl)cc2Cl)N(c2ccccc2)C1=O (configuration not stated) | 18.08% | 63.23% | 19.05% | 0% | 0% | 2000 µM | 1500 µM | 1000 µM | 10 mm | 17 mm | 20 mm | < 7 mm | < 7 mm | 15 mm | 12 mm | 16 mm | 22 mm | < 7 mm | 60 mg/L (≈ 142 µM) | 70 mg/L (≈ 166 µM) | zone of inhibition at 300 µg/disc (Candida [18]): < 7 mm; zone of inhibition at 300 µg/disc (Candida albicans): 7 mm; zone of inhibition at 300 µg/disc (Candida [19]): 14 mm; zone of inhibition at 300 µg/disc (Candida [22]): < 7 mm
